SENP7 block: SENP7 protease inhibitors, primary screen, biochemical, luminescence, uHTS | recombinant SENP7, Z-RLRGG-aminoluciferin luminescence, 40 min | inhibition, % at 5 µM | 330,000 tested, 1.5% active | AID 434973, 2010;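 active means inhibition above about 50% at the single test dose, limit read from the data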;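 further: plate controls were DMSO with enzyme for no effect and no enzyme buffer wells for full effect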
Target sequence (Q9BQF6 706-1050 limits assumed): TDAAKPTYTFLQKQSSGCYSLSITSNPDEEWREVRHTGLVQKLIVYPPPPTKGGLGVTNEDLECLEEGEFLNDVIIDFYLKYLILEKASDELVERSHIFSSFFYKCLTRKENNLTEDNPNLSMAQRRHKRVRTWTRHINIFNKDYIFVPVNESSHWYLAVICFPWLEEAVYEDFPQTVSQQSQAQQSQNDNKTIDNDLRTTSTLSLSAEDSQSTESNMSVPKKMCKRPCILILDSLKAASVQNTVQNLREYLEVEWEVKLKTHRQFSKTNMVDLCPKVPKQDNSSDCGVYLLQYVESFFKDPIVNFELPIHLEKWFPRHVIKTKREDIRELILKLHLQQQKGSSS
SENP8 block-1: SENP8 protease inhibitors, primary screen, biochemical, luminescence; purified SENP8, Z-RLRGG-aminoluciferin cleavage; inhibition, % at 10 µM; 330,000 tested, 1.2% active; in the data active means inhibition above about 50%
SENP1 FRET inh: human SENP1 catalytic domain inhibitors, primary screen, biochemical, FRET, uHTS; inhibition, % at 10 µM; Sentrin-specific protease 1 (Homo sapiens), Q9P0U3; AID 624204, 2012; recombinant SENP1 catalytic domain, CyPet-SUMO1-YPet FRET cleavage; 360,000 tested, 0.21% active;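 active means inhibition at least 30% at 10 µM, raw YFP signal under a set limit, fluorescence ratio 0.5 to 1.5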;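 further: 0% = enzyme with DMSO and 100% = no enzyme wells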
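Test system: human SENP1 catalytic domain; medium: Tris pH 8 buffer plus EDTA, NaCl, BME, BSA, NP40, catalase; incubation: 50 min reaction at room temperature; technique: FRET, CFP and YFP emission; controls: no-enzyme low control and enzyme-plus-DMSO high control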
SENP8 block-2: human SENP8 protease inhibitors, primary screen, biochemical, fluorescence, Nedd8 protein substrate, uHTS; recombinant SENP8; inhibition, % at 20 µM; 360,000 tested, 0.64% active; AID 602440, 2012; in the data active means inhibition mostly above about 40%, no sharp cut-off; inactive means mostly below about 27%
SENP6 inh: SENP6 protease inhibitors, primary screen, biochemical, luminescence, uHTS; Sentrin-specific protease 6 (Homo sapiens), Q9GZR1; Recombinant SENP6 catalytic domain, aminoluciferin luminescence; inhibition, % at 10 µM; 330,000 tested, 1.8% active; AID 2599, 2010;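 active means inhibition above about 50% at the single tested dose, limit read from the data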;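 further: plate controls were DMSO wells with enzyme for no effect and DMSO wells lacking enzyme for full effect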
Platelet DG rel: inhibitors of platelet dense granule secretion, primary screen, cell-based, MLPCN, human platelets. human platelet-rich plasma, SFLLRN dense granule ATP release, luminescence. inhibition, %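 (compounds screened at 7.5 µM in platelet-rich plasma)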. 300,000 tested, 0.22% active;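 active means mean replicate score, as percent of positive control, at or above 50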
SENP8 confirm: SENP8 protease inhibitors, retest, confirmation, biochemical, luminescence, single concentration; Recombinant SENP8, Z-RLRGG-aminoluciferin luminescence, 60 min; AID 488912, 2010; 6,200 tested, 40% active; inhibition, % at 12.5 µM; shares compounds with SENP7 block;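 active means mean inhibition across replicates above about 50%, limit read from the data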
SENP6 confirm: SENP6 protease inhibitors, confirmation, biochemical, luminescence, single concentration; shares compounds with SENP7 block; recombinant SENP6, Z-RLRGG-aminoluciferin luminescence; inhibition, % at 12.5 µM; 6,200 tested, 58% active
SENP7 confirm: SENP7 protease inhibitors, retest, confirmation, biochemical, luminescence, single concentration. shares compounds with SENP7 block. recombinant SENP7, Z-RLRGG-aminoluciferin luminescence, 40 min. inhibition, % at 12.5 µM. 6,200 tested, 69% active
Casp3 select: caspase-3 protease inhibitors, confirmation, selectivity assay for SENP inhibitor project, biochemical, single concentration | shares compounds with SENP7 block | purified caspase-3, Z-DEVD-aminoluciferin luminescence, 60 min | inhibition, % at 12.5 µM | 6,200 tested, 60% active | AID 488918, 2010;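 active means mean inhibition above about 50%, limit read from the data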;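 further: plate controls were enzyme with DMSO for no effect and wells without caspase-3 for full effect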
Luc interf: counter-screen for SENP inhibitors: luminescence interference | shares compounds with SENP7 block | Pre-incubated SENP8/Z-RLRGG-aminoluciferin, luciferase luminescence interference | 6,200 tested, 39% active | AID 488919 | inhibition, % at 12.5 µM;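 active means mean inhibition above about 50% when retested at one dose, limit read from the data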;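 further: plate controls were DMSO wells with completed reaction for no effect and substrate without enzyme for full effect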
* marks the source's active call; other numbers are inactive results; . = no result given. In the library only some 2.6% were active in any assay of this set; here they are far more common.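 How the source made its calls, unless noted: active means mean inhibition above about 50% in the one-dose retest (limit read from the data); inactive means the rest.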

SMILES	SENP7 block	SENP8 block-1	SENP1 FRET inh	SENP8 block-2	SENP6 inh	Platelet DG rel	SENP8 confirm	SENP6 confirm	SENP7 confirm	Casp3 select	Luc interf
COc1ccc(NC(=O)NCc2ccc3c(c2)OCO3)cc1	2.6	5.6	3.1	16.1	4.6	-0.4	.	.	.	.	.
COc1ccccc1OCCCOc1ccc(/C=C2\SC(=O)NC2=O)cc1OC	-7.0	41.3	-25.2	-80.1	60.8*	3.1	38.5	48.4	47.5	15.2	29.7
COc1cccc(C(C)=C2SC(=S)NC2=O)c1	.	.	2.7	5.7	.	.	.	.	.	.	.
COc1ccc(C(=O)O/N=C(\N)c2ccccn2)c(OC)c1	32.0	8.4	-0.2	3.4	22.2	39.8	.	.	.	.	.
COc1ccc(-c2nc(-c3ccc(C(=O)O)cc3)no2)cc1	94.9*	97.3*	3.8	11.5	97.8*	4.5	98.2*	98.4*	101.7*	86.1*	97.4*
O=c1cc(COc2ncnc3ccccc23)nc2sccn12	-3.5	-7.8	1.3	-11.1	-7.1	0.9	.	.	.	.	.
Cn1cccc1C(=O)N/N=C/c1c(Cl)cccc1Cl	83.4*	76.4*	9.6	4.2	78.9*	8.9	82.7*	82.2*	71.8*	90.8*	25.9
O=C(Nc1ccc(NC(=O)c2ccco2)nc1)c1cccc(F)c1	6.9	2.5	0.4	5.7	4.3	-1.5	.	.	.	.	.
COc1cccc(-c2nc(CS(=O)(=O)CC(=O)Nc3c(C)cccc3C)c(C)o2)c1	10.4	0.8	-0.8	10.5	3.4	3.4	.	.	.	.	.
Cc1ccc2oc(-c3cccc(NC(=O)Cn4cnc5c(=O)n(C)c(=O)n(C)c54)c3)nc2c1	30.5	19.4	.	.	36.4	10.4	.	.	.	.	.
O=c1c2c(nc3cc(-c4ccc(F)cc4)[nH]n13)CCCC2	54.5*	38.2	-0.7	-71.0	54.1*	3.3	-2.1	8.0	22.3	36.6	4.7
COc1ccccc1CNC(=O)COC(=O)c1ccccc1-c1ccccc1	-5.5	-11.7	-1.3	6.6	-1.7	-6.1	.	.	.	.	.
Cc1ccc(-c2noc(-c3cccs3)n2)cc1	-5.4	95.1*	2.0	10.0	95.5*	8.8	13.6	97.4*	102.7*	89.6*	70.3*
O=C(O)c1ccccc1C(=O)Nc1cc(-c2ccccc2)[nH]n1	0.3	2.5	1.1	2.4	-18.3	6.2	.	.	.	.	.
CC(=O)c1cccc(-c2ccc3c(=O)[nH]c(Nc4ccccc4)cc3c2)c1	95.0*	96.6*	-46.7	6.3	99.4*	7.5	95.0*	97.4*	94.9*	97.4*	16.4
Cc1ccsc1/C=C1\Oc2cc(OCC(=O)c3ccccc3)ccc2C1=O	49.3	41.1	-49.8	-185.6	60.0*	3.2	-24.0	-24.2	-7.1	25.5	-4.5

Screens from PubChem.
